Measurements of several laboratories.
Lines come from different studies, so protocols differ.
Target: Serine/threonine-protein kinase ULK2 (ULK2, Homo sapiens, UniProt Q8IYT8)
Residues used in one study (Q8IYT8 1-1036): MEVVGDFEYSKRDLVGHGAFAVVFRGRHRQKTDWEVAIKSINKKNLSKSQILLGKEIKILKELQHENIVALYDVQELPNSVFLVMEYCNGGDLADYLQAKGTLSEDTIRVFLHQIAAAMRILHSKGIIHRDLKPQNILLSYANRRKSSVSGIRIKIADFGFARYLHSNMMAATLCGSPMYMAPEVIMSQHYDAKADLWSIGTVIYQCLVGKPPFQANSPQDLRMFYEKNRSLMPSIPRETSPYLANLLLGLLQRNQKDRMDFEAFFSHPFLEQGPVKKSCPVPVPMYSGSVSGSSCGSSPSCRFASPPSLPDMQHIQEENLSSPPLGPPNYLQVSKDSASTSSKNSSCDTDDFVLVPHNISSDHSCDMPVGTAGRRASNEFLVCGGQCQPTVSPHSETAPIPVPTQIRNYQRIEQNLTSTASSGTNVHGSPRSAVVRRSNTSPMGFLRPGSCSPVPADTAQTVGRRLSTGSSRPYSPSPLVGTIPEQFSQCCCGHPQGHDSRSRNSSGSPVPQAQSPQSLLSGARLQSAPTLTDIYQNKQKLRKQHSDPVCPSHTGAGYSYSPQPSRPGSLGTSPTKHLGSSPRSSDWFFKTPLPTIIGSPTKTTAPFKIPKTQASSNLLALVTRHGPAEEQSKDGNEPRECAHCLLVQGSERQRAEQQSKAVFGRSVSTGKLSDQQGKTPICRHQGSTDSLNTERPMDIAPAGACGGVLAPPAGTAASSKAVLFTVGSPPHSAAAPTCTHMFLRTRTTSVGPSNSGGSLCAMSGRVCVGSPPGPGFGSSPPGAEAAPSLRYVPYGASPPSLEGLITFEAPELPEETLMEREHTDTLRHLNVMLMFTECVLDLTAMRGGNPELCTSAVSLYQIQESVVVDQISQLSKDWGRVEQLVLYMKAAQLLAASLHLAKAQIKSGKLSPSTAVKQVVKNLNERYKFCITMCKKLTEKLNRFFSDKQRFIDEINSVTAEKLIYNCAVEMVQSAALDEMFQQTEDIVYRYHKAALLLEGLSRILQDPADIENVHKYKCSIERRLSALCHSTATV

C[C@@H](c1ccc(-n2cnc3c(N)ncnc32)cc1)N1CCc2nn(C)c(Cc3ccccc3)c2C1=O — remaining binding (binding; competition with immobilised ligand; 0.1 µM): 70%
CNC(=O)[C@@H]1CC[C@@H](n2c(-c3ccc4cnccc4c3)nc3ccc(C(=O)NCc4cccc(C(N)=O)c4)cc32)C1 — remaining binding (binding; competition with immobilised ligand; 1 µM): 100%
c1cnn2ncc(-c3ccnc(N4CCC45COC5)n3)c2c1 — remaining binding (binding; 1 µM): 59%
N#Cc1ccccc1CSc1nnc2c(n1)[nH]c1ccccc12 — remaining binding (binding; competition with immobilised ligand; 10 µM): 94%
NS(=O)(=O)c1cc(NC(=O)C2(c3ccccc3Cl)CC2)ccc1Oc1cccc(Cl)c1 — remaining binding (cell-free assay; competition with immobilised ligand; 1 µM): 100%
CN(CCCC(F)(F)F)c1nccc(-c2cnn3ncccc23)n1 — remaining binding (binding; 1 µM): 96%
O=C(NCCCN1CCOCC1)c1ccc(Nc2nccc(-c3cc4ccccc4s3)n2)cc1 — remaining binding (binding; competition with immobilised ligand; 1 µM): 62%
COc1cc(-c2cn(C3CCc4c(F)cccc4N(CC(F)(F)F)C3=O)nn2)ccc1-n1cnc(C)c1 (stereo not shown) — remaining binding (cell-free assay; competition with immobilised ligand; 1 µM): 100%
CC(C)(C)c1ccc(-c2nc(CBr)nn2-c2cccc(O)c2)cc1 — remaining binding (cell-free assay; competition with immobilised ligand; 10 µM): 92%
CN(c1nccc(-c2cnn3ncccc23)n1)C1CC1 — remaining binding (binding; 1 µM): 100%
COc1ccc2c(c1)O[C@H](c1ccc(OC)c(OC)c1)C[C@@H]2NC(=O)C1(c2ccc3c(c2)OC(F)(F)O3)CC1 — remaining binding (cell-free assay; competition with immobilised ligand; 1 µM): 100%
O=C(Nc1c[nH]nc1C(=O)NC1CCNCC1)c1cc(F)cc(F)c1 — remaining binding (binding; competition with immobilised ligand; 1 µM): 99%
Cc1cnn2ncc(-c3ccnc(N(C)C)n3)c2c1 — remaining binding (binding; 1 µM): 92%
O=C(c1ccc(Nc2nccc(-c3cc4ccccc4s3)n2)cc1)N1CCC(N2CCCC2)CC1 — remaining binding (binding; competition with immobilised ligand; 1 µM): 87%
O=C1CCc2cc(Nc3cc(OC4CCOCC4)c([N+](=O)[O-])cc3Cl)ccc2N1 — remaining binding (cell-free assay; competition with immobilised ligand; 1 µM): 99%
O=C(NCCCN1CCOCC1)c1ccc(Nc2ncc(Cl)c(-c3ccc(Cl)s3)n2)cc1 — remaining binding (binding; competition with immobilised ligand; 1 µM): 24%
COc1cnc(Nc2cccc(S(N)(=O)=O)c2)nc1N1CCN(c2ccccc2)CC1 — remaining binding (binding; competition with immobilised ligand; 1 µM): 96%
CCC(=O)N[C@H]1CC[C@@H](C(=O)N(C)c2ccc(-c3nc4ccccc4o3)cc2)C1 — remaining binding (cell-free assay; competition with immobilised ligand; 1 µM): 75%
C[C@H]1CCN(c2nccc(-c3cnn4ncccc34)n2)C1 — remaining binding (binding; 1 µM): 63%
O=C(NS(=O)(=O)c1ccc(NCC2CCOCC2)c([N+](=O)[O-])c1)c1ccc(N2CCN(Cc3ccc(C(F)(F)F)cc3-c3ccc(Cl)cc3)CC2)cc1Oc1cnc2[nH]ccc2c1 — remaining binding (cell-free assay; competition with immobilised ligand; 1 µM): 100%
C[C@@H]1CN(c2ccc3ncc(-c4ccc5[nH]nc(C6CC6)c5c4)n3n2)C[C@H](C)O1 — remaining binding (binding; competition with immobilised ligand; 0.5 µM): 91%
COCCOc1nc(-c2ccc(Cl)nc2)nc2c1CN(C(=O)c1ncn3ccccc13)CC2 — remaining binding (cell-free assay; competition with immobilised ligand; 0.1 µM): 100%
COc1ccnn2ncc(-c3ccnc(N(C)C)n3)c12 — remaining binding (binding; 1 µM): 100%
FC(F)(F)c1ccc2c(c1)nc(-c1cccnc1)n2C1CC1 — remaining binding (cell-free assay; competition with immobilised ligand; 1 µM): 100%
CCN1CCN(Cc2ccc(C(=O)Nc3ccc(C)c(Oc4ccc5c(c4)CC(=O)N5)c3)cc2C(F)(F)F)CC1 — remaining binding (binding; competition with immobilised ligand; 1 µM): 100%
